From PubChem
Mdm2 ligase inh = MDM2-luciferase reporter signal enhancers, primary screen, MDM2 E3 ligase inhibitor project, cell-based, luminescence, 1536-well | actives 0.11% (n = 210,000) | signal enhancement, % at 5 µM | E3 ubiquitin-protein ligase Mdm2 (Homo sapiens), Q00987 | cell-based MDM2 ubiquitination luciferase reporter, 2 h; 0 = plate control, 100 = twice control, blank-subtracted;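 active means signal enhancement of 30% or more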;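 further: luminescence tracks abundance of the self-degrading MDM2-luciferase fusion protein; higher signal means inhibition of MDM2 E3 ligase activity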
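test system = mammalian cells stably expressing self-ubiquitinating, self-degrading MDM2 E3–luciferase fusion | quantity = 2000 cells/well | incubation = cell settling 4 h, compound treatment 2 h, both 37 °C | signal = luminescence with SteadyLite reagent, 15 min at room temperature | evaluation = % enhancement relative to plate controls after blank subtraction | benchmarks = plate controls and plate blanks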
S1P4 agonist = S1P4 receptor agonists, primary screen, cell-based | activation, % at 4.98 µM | actives 0.35% (n = 220,000) | S1P4-expressing cell line, agonist reporter assay | AID 1509, 2009 | Sphingosine 1-phosphate receptor 4 (Homo sapiens), O95977; in the data active means activation above about 11%
Lmaj promast = Leishmania major promastigote growth inhibition, primary screen | AID 1063, 2008 | actives 9% (n = 200,000) | inhibition, % at 10 µM | Leishmania major promastigotes, resazurin fluorescence viability; in the data active means inhibition above about 50%;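 further: promastigotes grown with compound for 44 hours at 28 °C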
S1P3 antagonist = S1P3 receptor antagonists, primary screen, cell-based. actives 0.27% (n = 170,000). inhibition, % at 4.98 µM. Sphingosine 1-phosphate receptor 3 (Homo sapiens), Q99500. CHO S1P3 NFAT-BLA reporter, FRET fluorescence, antagonist mode;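 active means inhibition above the plate cutoff, the mean inhibition of test wells on that plate plus 3 SD, cut at about 28% in these data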;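 further: cells challenged with S1P at its EC80 of 0.8 µM; blue over green emission ratio from cleaved BLA substrate after 4 h stimulation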
Target sequence (Q99500 whole entry, looked up): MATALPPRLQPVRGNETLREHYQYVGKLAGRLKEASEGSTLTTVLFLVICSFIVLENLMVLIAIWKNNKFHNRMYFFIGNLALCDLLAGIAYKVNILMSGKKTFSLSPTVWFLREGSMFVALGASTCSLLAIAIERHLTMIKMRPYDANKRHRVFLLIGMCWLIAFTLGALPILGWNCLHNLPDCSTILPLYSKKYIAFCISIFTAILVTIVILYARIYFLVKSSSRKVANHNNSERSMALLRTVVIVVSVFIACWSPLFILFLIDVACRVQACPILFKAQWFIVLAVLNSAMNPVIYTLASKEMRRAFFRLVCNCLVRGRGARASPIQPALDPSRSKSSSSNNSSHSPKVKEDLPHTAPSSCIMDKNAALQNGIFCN
S1P4 antag = S1P4 receptor antagonists, primary screen, cell-based; Sphingosine 1-phosphate receptor 4 (Homo sapiens), O95977; S1P4-expressing cells, antagonist mode, reporter read-out; inhibition, % at 4.98 µM; actives 0.26% (n = 220,000); AID 1510, 2009; in the data active means inhibition above about 29%
Numbers stand for hits; 0 = inactive; - = no result given. The full list was thinned out, with hits kept by preference.

SMILES	Mdm2 ligase inh	S1P4 agonist	Lmaj promast	S1P3 antagonist	S1P4 antag
COc1ccc(S(=O)(=O)NCC(c2cccnc2)N2CCN(c3ccccc3OC)CC2)cc1C (stereo not given)	0	0	98	0	0
CSc1ccc(S(=O)(=O)Nc2ccc(OCC(=O)N3CCOCC3)cc2)cc1	0	0	0	0	0
CCOC(=O)c1sc(NC(=O)CCN2CCN(C)CC2)c(C(=O)OCC)c1C	0	0	100	0	0
Cc1ccnc2c(N3C(=O)C4C5c6ccccc6C(c6ccccc65)C4C3=O)cccc12 (stereo not given)	0	0	58	-	0
N#CC(C#N)=Cc1cc2ccccc2nc1N1CCCCC1	0	0	82.1	0	0
CCOC(=O)c1c(NC(=O)CN2CCN(C)CC2)sc(C(=O)Nc2ccccc2)c1C	0	0	99	0	0
CCC1(c2ccccc2)NC(=O)N(Cc2ccc(C(=O)OC)cc2)C1=O (stereo not given)	0	0	0	0	0
O=[N+]([O-])c1ccc(NCCCNS(=O)(=O)c2ccc(Cl)cc2)c(Cl)c1	0	0	94.5	-	0
O=C(CCN1CCCC1Cc1ccccc1)c1ccc2c(c1)OCCO2 (stereo not given)	0	0	100	-	0
FC(F)Oc1ccc(NC(=S)NCc2cccnc2)cc1	0	0	0	0	0
COc1ccc(NC(=S)N2CCN(Cc3ccc(C)cc3)CC2)cc1	0	0	61.8	0	0
CCOC(=O)N1CCN(C(=O)c2ccc(NC(=O)c3ccc(C)cc3)cc2)CC1	0	0	0	0	0
COc1cc(NC(=S)N2CCN(c3ccccn3)CC2)cc(OC)c1OC	0	0	0	0	0
Cc1cc(N2C3CCC2CC(O)(c2ccc(F)cc2)C3)nc(-c2ccccc2)n1 (stereo not given)	0	0	58.1	0	0
COc1ccc(S(=O)(=O)N(C)C)cc1NC(=O)Cc1cccs1	0	0	0	0	0
O=C(Nc1cc(S(=O)(=O)Nc2ccc(Cl)cc2)ccc1O)c1ccc(S(=O)(=O)N2CCCCCC2)cc1	0	0	0	0	0
O=C(CNC(=O)C12CC3CC(CC(C3)C1)C2)N/N=C\c1ccccn1	0	0	0	0	0
O=C(Cn1c(=O)oc2cc(S(=O)(=O)N3CCCC3)ccc21)N1CCN(C2CCCCC2)CC1	0	0	85	-	0
O=C1O/C(=C/C(=O)N2CCOCC2)c2ccccc21	-	0	0	-	0
CC(C)n1nnnc1SCC(=O)Nc1ccccc1N1CCOCC1	0	-	-	0	-
COc1cc(C(=O)O/N=C2/C=C(C)C(=O)C=C2C)cc(OC)c1OC	0	0	93.5	0	0
COc1ccc2nc3sc(C(=O)NCCN4CCc5ccccc5C4)cc3cc2c1	0	0	0	0	0
CC(=O)Nc1ccc(S(=O)(=O)N(C)c2ccc(OCC(=O)OCC(=O)NCc3ccco3)cc2)cc1	-	0	-	0	0
O=c1[nH]c(CN2CCc3ccccc3C2)nc2ccccc12	0	0	0	0	0
Fc1ccc(COc2ccccc2CNCc2ccncc2)cc1	0	0	98	0	0
SMILES	Mdm2 ligase inh	S1P4 agonist	Lmaj promast	S1P3 antagonist	S1P4 antag
C/C(=N\NC(=O)c1nn(C)cc1Br)c1cccc(NC(=O)C(C)(C)C)c1	0	0	0	-	0
CCCCc1c(O)c2ccccc2n(CCCC)c1=O	0	0	0	0	0
COc1ccc(CNC(=O)c2noc(C(C)C)c2[N+](=O)[O-])cc1	0	0	54	0	0
CSc1ccc(CN2CCN(C(=O)c3ccc([N+](=O)[O-])cc3)CC2)cc1	-	0	69	0	0
COC(C/C=C\[C@@H](O)COCc1ccccc1)OC	0	-	-	-	-
CSc1nc(-c2ccc(Cl)cc2)nc(N)c1C#N	0	0	-	0	0
CC(C)c1cc(C(=O)O)c2cnn(C(C)C)c2n1	0	0	-	0	0
O=C(COC(=O)c1c(Cl)ccc(Cl)c1Cl)NC(=O)NCc1ccccc1	0	0	78.8	0	0
Cc1ccc(CNC(=O)c2csc3c2CCCCC3)cc1	0	0	0	-	0
Cc1cc(C(=O)Nc2ccccc2)oc1C	0	0	55.5	-	0
Cc1cc(/C=N/NC(=O)C(O)(c2ccccc2)c2ccccc2)c(C)n1-c1cccc(C(=O)O)c1	0	0	-	0	0
CCOC(=O)/C(=N\Nc1ccc(Cl)cc1)Sc1nnc(-c2ccc(OC)cc2)n1C	-	0	0	0	0
COc1ccc(Cl)cc1NC(=S)N(CCCN1CCOCC1)Cc1cn(C)c2ccccc12	0	0	100	0	0
